Experimental data reported in publication PMC7416767 (Gene, 2020).
Values belong to the compound of their own block, whether it stands above or below them.

Legend:
rat BMCs [1] = assay: ALP enzyme activity in total rat bone marrow cell culture, day 9; format: cell-based; conditions: for change in ALP activity over vehicle treated cultures: doses ranging from 1 pM to 10 μM, once at plating
Outline: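 Unfractionated BMCs from tibiae and femora of young or old female or male Sprague-Dawley rats, extruded into MEMα with 10% FCS and 50 μg/mL gentamicin, triturated and filtered. Plated at 1.8 × 10^5 cells/cm2 and dosed once at plating from 1000x ethanol stocks. Dex (10 nM final) added day 4. Day 9 lysis (Tris pH 8.4, ZnCl2, MgCl2, Triton X-100); pNPP, 405 nm; n = 8 wells; EC50 by non-linear regression.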

rat EP4 receptor [2] = target: T1, rat EP4 receptor (Rattus norvegicus, UniProt P43114); assay: CRE-regulated SEAP reporter; format: cell-based
rat EP4 receptor [3] = target: T1, rat EP4 receptor; assay: cAMP production, rat EP4 receptor expressed in HEK293T cells; format: cell-based; conditions: read-out: rat EP4 receptor cAMP levels EC50; mean ± SEM
Half-life in rat plasma = format: in vitro ADME; conditions: 1 μM, 37°C
Outline: (§1)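 Test compound at 1 μM in rat blood or plasma, 37°C, sampled at 0, 30, 60, 90 and 120 min. Quenched with acetonitrile, centrifuged, analyte peak areas read by HPLC-MS/MS.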

[4] = Half-life and intrinsic clearance in rat hepatocytes; format: in vitro ADME
Outline: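 Incubated at 37°C with 0.7 million viable rat hepatocytes/mL, sampled at 0, 30, 60, 90 and 120 min. Each sample quenched with acetonitrile and centrifuged; analyte peak areas measured by HPLC-MS/MS to derive half-life and intrinsic clearance.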

rat BMCs [5] = assay: Total adherent cell number in BMC cultures; format: cell-based; conditions: 1μM, days 5, 6, or 7, versus vehicle
rat BMCs [6] = assay: Mineralization of BMC cultures; format: cell-based; conditions: 1μM, day 21, compared to vehicle
Outline: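 Rat BMCs dosed at plating with 1μM test compound or 0.1% ethanol vehicle (n = 4 or 6 wells); in the short-exposure arm, 30 or 60 min suspension exposure. Dex added day 4; from day 7, osteogenic medium (ascorbic acid, dex, βGP) every 3 days. Day 21: fixed in 2% paraformaldehyde, stained with 5% AgNO3 plus UV, von Kossa-positive area per well quantified by imaging.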

rat BMCs [7] = assay: ALP-positive colony area in BMC cultures; format: cell-based; conditions: 1μM, day 9, compared to vehicle
cells = assay: Overt toxicity in cells; format: cell-based; conditions: except at a very high dose
[8] = Protein binding in rat plasma by equilibrium dialysis; format: in vitro ADME; conditions: 10 μM, equilibrium dialysis 4 hours 37°C
[9] = in vitro safety test; ref Barrett et al., 2019; cited from earlier work
rat BMCs [10] = assay: Adipogenesis assay, Oil Red O staining in BMC cultures; format: cell-based; conditions: 1μM, insulin and dexamethasone, day 12, versus vehicle
Half-life in rat blood = format: in vitro ADME; conditions: 1 μM, 37°C
Outline: as §1

rat BMCs [11] = assay: Osteoclastogenesis assay, TRAP-positive cells in BMC cultures; format: cell-based; conditions: for number of TRAP positive cells in the absence of exogenous M-CSF and RANKL: data not shown; for number of TRAP-positive cells: various doses, in the presence of 16 ng/mL RANKL and 16 ng/mL M-CSF, versus vehicle
[12] = In vivo pharmacokinetics after intravenous dosing in rats; conditions: intravenous 0.5 mg/kg, male Sprague-Dawley rats
Outline: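 Single intravenous dose of 0.5 mg/kg in 3 male Sprague-Dawley rats. Blood sampled up to 24 h post-dose; plasma levels measured by LC-MS/MS. Parameters calculated from the plasma concentration–time course by non-compartmental analysis.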

[13] = in vitro safety test; ref Barrett et al., 2019; cited from earlier work; remark: listed apart in the source
human EP4 = human EP4 (Homo sapiens, UniProt P35408); conditions: read-out: human EP4 binding Ki; ref Barrett et al., 2019; cited from earlier work
[14] = test system: non-EP prostanoids receptors (DP, FP, IP and TP); conditions: tested at 10 μM; ref Barrett et al., 2019; cited from earlier work
rat BMCs [15] = assay: Bone phenotype marker gene expression in BMCs; format: cell-based; conditions: 1μM once at plating
Outline: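 BMCs from young female rats dosed once at plating with 1μM test compound or 0.1% ethanol. Dex (10 nM final) added day 4. From day 7, fed every 3 days with medium containing ascorbic acid 100 μg/mL, dex 10 nM and βGP 10 mM. On set days, total RNA taken (n = 3 per time point), quantified at 260 nm, reverse transcribed, and analysed by SYBR Green qPCR.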

human EP3 = conditions: read-out: human EP3 binding Ki; ref Barrett et al., 2019; cited from earlier work
cytochrome P450 = conditions: in vitro safety test; ref Barrett et al., 2019; cited from earlier work
[16] = Chemical stability of KMN-159; format: physicochemical
bacterial = conditions: in vitro safety test; ref Barrett et al., 2019; cited from earlier work
rat EP2 receptor [17] = target: T2, rat EP2 receptor (Rattus norvegicus, UniProt Q62928); assay: cAMP production, rat EP2 receptor expressed in HEK293T cells; format: cell-based
rat EP2 receptor [18] = target: T2, rat EP2 receptor; assay: CRE-regulated SEAP reporter; format: cell-based
[19] = read-out: rat EP4 receptor CREB activation EC50, CRE-SEAP reporter, mean ± SEM

T1 sequence (P43114 whole entry): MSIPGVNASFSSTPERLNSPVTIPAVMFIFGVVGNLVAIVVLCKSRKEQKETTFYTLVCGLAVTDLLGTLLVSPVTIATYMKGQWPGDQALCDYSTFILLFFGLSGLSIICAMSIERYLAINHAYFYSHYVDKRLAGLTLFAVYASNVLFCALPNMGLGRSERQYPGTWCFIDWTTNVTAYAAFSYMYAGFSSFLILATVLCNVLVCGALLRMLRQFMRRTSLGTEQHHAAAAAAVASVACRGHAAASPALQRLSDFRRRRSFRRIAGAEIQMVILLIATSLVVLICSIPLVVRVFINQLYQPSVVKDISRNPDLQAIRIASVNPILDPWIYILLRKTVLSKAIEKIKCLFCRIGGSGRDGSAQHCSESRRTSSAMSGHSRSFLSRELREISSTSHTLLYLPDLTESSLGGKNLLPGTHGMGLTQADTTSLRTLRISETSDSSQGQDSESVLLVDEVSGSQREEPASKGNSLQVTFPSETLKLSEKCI
T2 sequence (Q62928 whole entry): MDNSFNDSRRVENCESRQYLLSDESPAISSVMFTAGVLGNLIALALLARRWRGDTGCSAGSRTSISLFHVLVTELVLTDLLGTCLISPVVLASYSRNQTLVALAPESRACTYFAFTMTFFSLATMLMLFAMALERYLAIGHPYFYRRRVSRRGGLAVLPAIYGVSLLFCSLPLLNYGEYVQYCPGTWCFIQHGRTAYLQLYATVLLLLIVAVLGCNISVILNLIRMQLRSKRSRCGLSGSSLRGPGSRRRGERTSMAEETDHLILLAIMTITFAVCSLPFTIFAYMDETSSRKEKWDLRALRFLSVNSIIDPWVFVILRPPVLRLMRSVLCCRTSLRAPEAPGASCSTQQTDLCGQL
human EP4, sequence (P35408 whole entry): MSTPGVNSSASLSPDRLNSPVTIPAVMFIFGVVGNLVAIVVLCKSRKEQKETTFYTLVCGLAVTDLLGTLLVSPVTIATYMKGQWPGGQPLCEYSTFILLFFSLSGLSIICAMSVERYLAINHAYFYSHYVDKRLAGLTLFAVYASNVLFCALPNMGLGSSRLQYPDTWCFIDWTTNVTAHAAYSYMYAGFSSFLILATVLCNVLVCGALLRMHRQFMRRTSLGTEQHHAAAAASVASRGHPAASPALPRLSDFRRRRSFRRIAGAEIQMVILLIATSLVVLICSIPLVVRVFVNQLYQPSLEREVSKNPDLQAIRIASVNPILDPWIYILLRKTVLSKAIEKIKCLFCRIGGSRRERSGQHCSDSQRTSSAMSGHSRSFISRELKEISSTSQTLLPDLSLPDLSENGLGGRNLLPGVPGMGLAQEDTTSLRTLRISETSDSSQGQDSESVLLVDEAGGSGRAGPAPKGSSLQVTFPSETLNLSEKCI

SMILES: CS(=O)(=O)NC(=O)CCC/C=C\C[C@H]1C(=O)C[C@@H](O)[C@@H]1/C=C/[C@@H](O)COc1ccccc1 [sulprostone, reference compound]
- change in ALP activity over vehicle treated cultures (rat BMCs [1]): no change in ALP activity

- EC50 (rat EP4 receptor [2]; [19]): 0.16 ± 0.049 nM
- EC50 (rat EP4 receptor [3]): 2.6 ± 0.62 nM
SMILES: CCCCCC(O)C=CC1CCC(=O)N1CCCCCCC(=O)O (stereo not shown) [11-deoxy-8-aza-PGE1, reference compound]

SMILES: CCC#CC[C@H](C)[C@H](O)/C=C/[C@H]1CC(F)(F)C(=O)N1CCCCCCC(=O)O [KMN-159]
- half life - plasma (Half-life in rat plasma): >2 h
- intrinsic clearance - hepatocytes [4]: <8.2 μL/min/10^6 cells
- half life - hepatocytes ([4]; 0.7 million viable cells/mL, 37°C): >2 h
- total cell number (rat BMCs [5]): no significant differences
- mineralized area detected by von Kossa staining (rat BMCs [6]): increase in mineralized area
- ALP positive area (rat BMCs [7]): increase the ALP positive area
- overt toxicity in cells (cells): no overt toxicity
- increase in ALP activity compared to vehicle treated cells (rat BMCs [1]; 1μM, 10 minutes exposure then compound removed, ALP day 9): approximately 3 fold
- induction of ALP as percent of the maximum reached between 30 and 60 minutes of exposure (rat BMCs [1]; 1μM, 10 minutes exposure, ALP measured 9 days later): approximately 75%
- increase in potency in the BMCs compared to 11-deoxy-8-aza-PGE1 (rat BMCs [1]; young female rat BMCs, ALP EC50): approximately 40 fold
- protein binding [8]: 53.8 ± 3.5%
- micronucleus formation [9]: negative
- Oil Red O staining (adipocyte formation) (rat BMCs [10]): no significant change
- half life - blood (Half-life in rat blood): >2 h
- number of TRAP positive cells in the absence of exogenous M-CSF and RANKL (rat BMCs [11]): none was observed
- number of TRAP-positive cells (rat BMCs [11]): significantly increased numbers of TRAP-positive cells
- area under the curve (extrapolated to infinity) [12]: 21.8 ± 5.55 ng·h/mL
- in vivo clearance rate [12]: 0.398 ± 0.0992 mL/min/kg
- mean residence time last [12]: 8.3 ± 1.0 min
- steady state volume of distribution [12]: 3.41 ± 1.15 L/kg
- clearance ([12]; Table 3): 398 ± 99.2 mL/min/kg
- Ames fluctuation [13]: negative
- Ki (human EP4): 0.38 nM
- binding to the non-EP prostanoids receptors [14]: no detectable binding
- RANKL expression (rat BMCs [15]; all timepoints tested, versus vehicle): significantly increased expression
- Runx2 mRNA increase in expression (rat BMCs [15]; day 5): ~ 2 x
- Runx2 expression (rat BMCs [15]; days 19 and 25, versus vehicle): significantly increased
- osteocalcin gene expression (rat BMCs [15]; later days, versus vehicle): increased with both, time in culture and KMN-159 treatment
- ALP mRNA expression (rat BMCs [15]; versus vehicle): increased
- OPG expression (rat BMCs [15]; versus vehicle): either unchanged or decreased
- collagen type IαI expression (rat BMCs [15]; versus vehicle): further increased
- EC50 (rat EP4 receptor [2]; [19]): 0.03 ± 0.003 nM
- Ki (human EP3): 258 nM
- cytochrome P450 inhibition (cytochrome P450): negative
- EC50 (rat EP4 receptor [3]): 0.5 ± 0.08 nM
- recovery ([16]; in aqueous solution and upon sterilization by autoclaving or gamma irradiation, data not shown): higher than 90%
- degradation of crystalline solid ([16]; storage at room temperature for over two years): no measurable degradation
- bacterial cytotoxicity (bacterial): negative

SMILES: CCCCC[C@H](O)/C=C/[C@H]1CCC(=O)[C@@H]1CCCCCCC(=O)O [11-deoxy-PGE1, reference compound]
- EC50 (rat EP4 receptor [2]; [19]): 0.06 ± 0.012 nM
- EC50 (rat EP4 receptor [3]): 1.3 ± 0.24 nM

SMILES: CCCCC[C@H](O)/C=C/[C@H]1CCC(=O)[C@@H]1C/C=C\CCCC(=O)O [11-deoxy-PGE2, reference compound]
- EC50 (rat EP4 receptor [3]): 1.1 ± 0.16 nM

SMILES: CCCCC[C@H](O)/C=C/[C@H]1[C@H](O)CC(=O)[C@@H]1C/C=C\CCCC(=O)O [PGE2, prostaglandin E2, reference compound]
- total cell number (rat BMCs [5]): no significant differences
- ALP positive area (rat BMCs [7]): increase the ALP positive area
- Oil Red O staining (adipocyte formation) (rat BMCs [10]): no significant change
- number of TRAP positive cells in the absence of exogenous M-CSF and RANKL (rat BMCs [11]): none was observed
- number of TRAP-positive cells (rat BMCs [11]): significantly increased numbers of TRAP-positive cells
- EC50 (rat EP4 receptor [2]): 0.03 ± 0.002 nM

- EC50 (rat EP4 receptor [2]; [19]): 0.17 ± 0.014 nM
- EC50 (rat EP4 receptor [3]): 2.6 ± 0.31 nM
SMILES: CCC#CC[C@H](C)[C@H](O)/C=C/[C@H]1CCC(=O)N1CCCCCCC(=O)O [KMN-80]
- potency in the BMC ALP assay compared with parent compound 11-deoxy-8-aza-PGE1 (rat BMCs [1]; young female rat BMCs): unchanged from the parent compound

- EC50 (rat EP4 receptor [2]; [19]): 0.03 ± 0.007 nM
- EC50 (rat EP4 receptor [3]): 0.3 ± 0.025 nM
SMILES: CCCCC[C@H](O)/C=C/[C@H]1CC(F)(F)C(=O)N1CCCCCCC(=O)O [KMN-165]

- EC50 (rat EP2 receptor [17]): 79.5 ± 9.1 nM
- EC50 (rat EP2 receptor [18]): 4.5 ± 0.46 nM
SMILES: CCCCC[C@H](O)/C=C/[C@H]1[C@H](O)CC(=O)[C@@H]1CCCCCCC(=O)O [PGE1, prostaglandin E1]

SMILES: CCCC1([C@H](O)C/C=C/[C@H]2[C@H](O)CC(=O)[C@@H]2CCCCCCC(=O)OC)CCC1 [butaprost, reference compound]
- change in ALP activity over vehicle treated cultures (rat BMCs [1]): no change in ALP activity
